Screening data as filed in PubChem.
Hits are enriched below; roughly 1.6% of the tested compounds scored in any of these assays.
C8 TRAIL sens: sensitizes caspase-8 expressing cells to TRAIL | 1% of 360,000 active | AID 624354 | inhibition (viability loss, TRAIL sensitization), % at 10 µM | NB7+C8 cells + TRAIL, ATPlite viability luminescence;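 active means compounds causing at least 50% loss of cell viability in the single-dose screen, relative to plate controls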
FLuc inh counter: inhibits firefly luciferase, flagging false hits in luciferase inhibition screens; P08659; ATPLite firefly luciferase biochemical luminescence, 10 min; inhibition, % at 10 µM; 1.5% of 200,000 active; AID 1006;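 active means inhibition above about 50% when tested at 10 µM, limit read from the data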
Target sequence (P08659 whole entry, looked up): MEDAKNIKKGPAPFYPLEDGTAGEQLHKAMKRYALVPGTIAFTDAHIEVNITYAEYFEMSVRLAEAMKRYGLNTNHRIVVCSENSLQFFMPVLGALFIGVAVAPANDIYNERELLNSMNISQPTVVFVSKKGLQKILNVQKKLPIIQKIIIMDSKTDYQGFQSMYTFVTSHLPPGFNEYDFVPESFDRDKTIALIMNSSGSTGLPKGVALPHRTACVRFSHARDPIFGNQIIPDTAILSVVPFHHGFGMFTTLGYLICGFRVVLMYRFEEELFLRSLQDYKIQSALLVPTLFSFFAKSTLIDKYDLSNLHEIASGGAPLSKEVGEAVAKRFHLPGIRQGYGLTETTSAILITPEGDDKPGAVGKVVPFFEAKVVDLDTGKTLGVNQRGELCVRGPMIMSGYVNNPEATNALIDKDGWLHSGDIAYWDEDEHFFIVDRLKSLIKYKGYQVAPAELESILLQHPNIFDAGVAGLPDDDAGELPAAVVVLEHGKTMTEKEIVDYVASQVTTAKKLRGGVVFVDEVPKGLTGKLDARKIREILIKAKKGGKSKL
PPC-1+TRAIL kill: PPC-1 cancer cell killing with TRAIL present | cell killing (% activity), % at 4 µM or 5 µM | 0.41% of 220,000 active | PPC-1 cells + TRAIL, ATPLite viability luminescence;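 active means cell killing above 50% in the first pass at 4 µM, then a duplicate retest at 5 µM averaging 50% or more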
FLuc stim CS: affects firefly luciferase, flagging false hits in luciferase stimulation screens | 200,000 tested, under 10 active | P08659 | ATPlite luciferase biochemical, luminescence, 10 min; 0 = ATP-free wells, 1 = DMSO control | activation factor at 10 µM;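 active means luciferase activation factor, scaled between plate controls, of at least 2 with compound at 10 µM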
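System: luciferase plus luciferin reagent, cell-free; medium: PBS as buffer for the ATP substrate; dosing: test compounds dosed from 2 mM stocks in 100% DMSO; timing: 10 min post-reagent at room temperature; measured by: luminescence measurement of luciferase light output; evaluation: luciferase activation, seen as luminescence increase over controls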
A number is an active result; - = inactive; . = not tested or not shown.

SMILES | C8 TRAIL sens | FLuc inh counter | PPC-1+TRAIL kill | FLuc stim CS
CC(C)CN(C(=O)CCCOc1ccc(Cl)cc1Cl)c1c(N)n(Cc2ccccc2)c(=O)[nH]c1=O | - | . | . | .
CCOC(=O)Cc1nnc(-c2ccccc2)o1 | - | - | - | -
COC(=O)c1cccc(NC(=O)/C=C/c2ccc([N+](=O)[O-])cc2)c1 | 71.3 | - | - | -
CCOC(=O)c1cnc(-n2nc(C)cc2C)nc1N(C)C | 50 | 80 | - | -
O=C(Cc1cc2ccccc2o1)NCc1ccc(F)cc1 | - | . | . | .
CC(=O)Nc1ccc(C(=O)OCC(=O)c2cccc([N+](=O)[O-])c2)cc1 | - | - | - | -
CCOC(=O)c1c(C)nc2c3ccccc3ccn12 | 49.6 | 53.7 | - | -
O=C(COC(=O)c1cccc(NC(=O)c2ccco2)c1)c1ccc(Br)cc1 | - | 60.1 | - | -
COc1cccc(C=NNc2nnc(NN=Cc3cccc(OC)c3OC)c3ccccc23)c1OC | 80.0 | . | . | .
Cc1ccc(C(=O)N/C(=C\c2ccc(-c3ccccc3[N+](=O)[O-])o2)C(=O)NCCCN2CCOCC2)cc1 | 56 | . | . | .
Cc1nc(-c2ccc(NC(=O)c3ccco3)cc2)cs1 | 94.3 | . | . | .
Cc1nnc(NC(=O)c2ccc3c(c2)C(=O)N(CC2CCCO2)C3=O)s1 (configuration not stated) | - | 67 | - | -
COc1ccc(-c2cc(-c3nc4ccccn4c3NCc3ccccc3)ccc2OC)cc1 | 78.5 | . | . | .
O=c1c(C=NCc2cccnc2)c(C(F)(F)F)[nH]n1-c1nc2ccccc2s1 | - | 74 | . | -
CC12C(=O)N(c3nccs3)C(=O)C1(C)C1CCC2O1 (configuration not stated) | - | . | . | .
COCCNCC(=O)Nc1ccc(OC(F)(F)F)cc1 | - | - | - | -
Cc1ccc([N+](=O)[O-])cc1N=Nc1c(-c2ccc([N+](=O)[O-])cc2)[nH]n(C(N)=S)c1=O | 50 | - | - | -
CCC(=O)Nc1ccc(C(=O)N/N=C/c2ccccc2[N+](=O)[O-])cc1 | - | - | - | -
Cc1ccc([N+](=O)[O-])cc1N=Nc1c(C)[nH]n(C(N)=S)c1=O | - | . | . | .
CCOc1cc(NC2CS(=O)(=O)CC2O)c(OCC)cc1NC(=O)c1ccccc1 (configuration not stated) | 51 | - | - | -
CCOc1ccc(NC(=O)COc2ccccc2)c([N+](=O)[O-])c1 | - | 58.9 | - | -
CCOC(CCNC(=O)c1cc(-c2cccs2)nc2ccccc12)OCC | - | . | . | .
Cc1ccccc1CCNC(=O)c1ccc(Cl)c(S(=O)(=O)N2CC(C)OC(C)C2)c1 (configuration not stated) | - | . | . | .
O=C(Oc1ccc2ccccc2c1Cl)N1CCCCCC1 | 53 | - | - | -
Cc1ccc(C(=O)Nc2nc3ccc(S(C)(=O)=O)cc3s2)o1 | - | 74.3 | - | -
SMILES | C8 TRAIL sens | FLuc inh counter | PPC-1+TRAIL kill | FLuc stim CS
CC(C)c1cc(C(=O)N/N=C/c2ccoc2)cs1 | - | . | . | .
Nn1c(SCC(=O)Nc2cc(S(=O)(=O)N3CCOCC3)ccc2Cl)nnc1-c1cccnc1 | - | - | - | -
CN(C)S(=O)(=O)c1ccc(NC(=O)COc2cccc3c2OC(C)(C)C3)cc1 | - | . | . | .
Cc1ccc(C(=O)Nc2nc(=O)n(C(=O)CC(C)C)s2)cc1 | - | - | - | -
CC(C)c1nnc(NC(=O)c2c(O)c3cccc4c3n(c2=O)CCC4)s1 | 59.5 | - | - | -
O=[N+]([O-])c1cc(Cl)ccc1-c1nc(-c2ccccc2)no1 | - | 67.2 | - | -
COC(=O)CCCn1cc(CN(C)C2CN(Cc3cn(CCCC(=O)OC)nn3)S(=O)(=O)C2)nn1 (configuration not stated) | - | . | . | .
COCCCNC1=C(Cl)C(=O)c2ccccc2C1=O | - | . | - | .
CCOC(=O)c1c(C)nc2c(C)cccn12 | - | - | - | -
CCc1nnc(NC(=O)c2ccc(OC)cc2OC)s1 | - | 53.7 | - | -
CCOC(=O)c1cccc(NC(=O)/C=C/c2ccc([N+](=O)[O-])cc2)c1 | 76.2 | - | - | -
CCOc1ccc(C(=O)N/N=C/c2ccccc2[N+](=O)[O-])cc1 | 76.0 | 88.9 | 51.7 | -
O=C(c1cc(F)c(F)c(F)c1F)N1CCN(C(=O)C2CCCO2)CC1 (configuration not stated) | - | . | . | .
Oc1ccc(C=Nc2ccc(N3CCOCC3)cc2)c(O)c1 | - | 77.8 | - | -
Cc1ccc(C(=O)Nc2ncc(C)s2)o1 | - | - | - | -
CCCn1c(C)cc(C(=O)Cn2nnc3ccccc3c2=O)c1C | - | 57.4 | - | -
Cc1ccc(C)c(C(=O)CN2C(=O)c3ccccc3S2(=O)=O)c1 | - | - | - | -
CCOC(=O)Cc1ccc(NC(=O)c2ccc(C(C)(C)C)cc2)cc1 | - | 54 | - | -
CCOC(=O)[C@@H]1[C@H]2COc3ccccc3[C@H]2N2C(=O)N(c3ccc(C(F)(F)F)cc3)C(=O)[C@]12C | - | . | . | .
CC(C)(C)n1nnnc1C(c1ccccc1)N1CCN(c2ccccn2)CC1 (configuration not stated) | - | . | . | .
COc1cc(NC(=O)COc2ccc(-n3ccnc3)cc2)cc(OC)c1 | - | - | - | -
O=C(CSc1nnc(-c2cccnc2)o1)Nc1ccccc1F | - | . | . | .
Cc1ccc(-c2cc(C(=O)n3cnc4ccccc43)c3ccccc3n2)cc1C | 66.7 | 68.8 | - | -
COc1ccc(N(C(=O)c2ccco2)C(C(=O)NC2CCCCC2)c2cccs2)cc1OC (configuration not stated) | - | - | - | -
CC(C)(C)n1ncc2c(=O)n(CC(=O)OCc3ccccc3)cnc21 | - | 92 | - | -
SMILES | C8 TRAIL sens | FLuc inh counter | PPC-1+TRAIL kill | FLuc stim CS
Cc1ccccc1-n1c(SCC(=O)NC(N)=O)nc2sc(-c3ccccc3)cc2c1=O | - | - | - | -
OCC[C@@H]1C[C@H](O)[C@@H](O)[C@@]2(OCCc3cc(Cl)ccc32)O1 | - | . | . | .
Oc1[nH]c2ccccc2c1C=Nc1ccc2c(c1)OCCO2 | 57.1 | 76.5 | - | -
Cc1ccc2c(c1)CCCN2S(=O)(=O)c1cccc(C(=O)Nc2ccccc2C(=O)O)c1 | - | . | . | .
Oc1ccc(/C=N/N2CCN(C3c4ccccc4-c4ccccc43)CC2)cc1O | 58 | . | - | .
CN1CCN(c2ccc(-c3cccc(NC(=O)COc4ccc(Cl)cc4Cl)c3)nn2)CC1 | 66.9 | . | . | .
